ChEMBL document CHEMBL3351626, “Discovery, structure-activity relationship studies, and anti-nociceptive effects of 1-phenyl-3,6,6-trimethyl-1,5,6,7-tetrahydro-4H-indazol-4-one as novel opioid receptor agonists” (Bioorg Med Chem, 2014)
pEC50, pIC50, pKi: −log10 of the molar value. Blank lines part the entries; values can stand above or below the compound they belong to. Calls of active or inactive are those of the source. No cut-off for these calls is given here.

Assays:
Mu-type opioid receptor [1] = target: T1, Mu-type opioid receptor (Homo sapiens, UniProt P35372); type: functional, cell-based, CHO-K1
[2] = target: Kappa-type opioid receptor (Homo sapiens, UniProt P41145); assay: Agonist activity at human kappa opioid receptor expressed in HEK293 cells assessed as inhibition of forskolin-induced cAMP production after 30 mins by HTRF assay; type: functional, cell-based
Procedure, shortened: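 HEK293 cells stably expressing the mu, delta or kappa opioid receptor, plus parental cells, at 2000 cells/well in DMEM. Compound in HBSS added with 1 µM forskolin and 100 µM IBMX for 30 min at room temperature. d2-cAMP and anti-cAMP antibody in lysis buffer then added. Read 2 h later: excitation 330 nm, emission 620 and 665 nm.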

Mu-type opioid receptor [3] = target: T1, Mu-type opioid receptor; assay: Agonist activity at human mu opioid receptor expressed in HEK293 cells assessed as inhibition of forskolin-induced cAMP production after 30 mins by HTRF assay; type: functional, cell-based
Mu-type opioid receptor [4] = target: Mu-type opioid receptor (Rattus norvegicus, UniProt P33535); assay: Displacement of [3H]-naloxone from rat mu opioid receptor expressed in HEK cells after 60 mins; type: cell-based, HEK293
[5] = target: Delta-type opioid receptor (Homo sapiens, UniProt P41143); assay: Agonist activity at human delta opioid receptor expressed in HEK293 cells assessed as inhibition of forskolin-induced cAMP production after 30 mins by HTRF assay; type: functional, cell-based
Mus musculus [6] = assay: Analgesic activity in wild type B6 mouse assessed as basal tail-flick withdrawal latency at 25 mg/kg, iv injected with 10 mg/kg, sc naloxone 5 mins before compound dosing; type: functional, organism-based
Procedure, shortened: (§1)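 Wild-type B6 mice, n=6 per group. Basal tail-flick latency measured first. […] Latency read at 10, 20, 30, 40, 50 and 60 min after dosing. Test minus basal latency plotted against time and AUC calculated.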

Mu-type opioid receptor [7] = target: T1, Mu-type opioid receptor; assay: Agonist activity at myc-tagged mu opioid receptor (unknown origin) expressed in AtT-20 cells assessed as induction of membrane potential hyperpolarization; type: cell-based, AtT20
Procedure, shortened: (§2)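 Mouse pituitary AtT-20 cells (endogenous GIRK1/GIRK2) electroporated with myc-MOR plasmid or vehicle and seeded. After 24 h, serum-starved 3 h, then loaded with blue membrane potential dye for 0.5 h at 25 °C. Vehicle or compound added and potassium conductance read as fluorescence over about 175 s.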

Mus musculus [8] = assay: Analgesic activity in iv dosed wild type B6 mouse assessed as basal tail-flick withdrawal latency; type: functional
Procedure, shortened: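 Tail-flick instrument nociception test in wild-type B6 mice. Basal latency measured first, then compound given iv (20, 18.4 or 25 mg/kg depending on compound). Latency read at 10, 20, 30, 40, 50 and 60 min after dosing, reported as test latency minus basal latency. AUC of the time-response curve calculated; ED50 by up-and-down method. n=6 per group.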

Mu-type opioid receptor [9] = target: T1, Mu-type opioid receptor; assay: Agonist activity at myc-tagged mu opioid receptor (unknown origin) expressed in AtT-20 cells assessed as induction of membrane potential hyperpolarization in presence of 1 uM naloxone; type: cell-based; details: AtT20
Procedure, shortened: as §2

Mus musculus [10] = assay: Analgesic activity in wild type B6 mouse assessed as basal tail-flick withdrawal latency at 18.4 mg/kg, iv injected with 10 mg/kg, sc naloxone 5 mins before compound dosing; type: functional, organism-based
Procedure, shortened: as §1

Mus musculus [11] = assay: Analgesic activity in wild type B6 mouse assessed as basal tail-flick withdrawal latency at 20 mg/kg, iv injected with 10 mg/kg, sc naloxone 5 mins before compound dosing; type: functional, organism-based
Procedure, shortened: as §1

T1 sequence (P35372 whole entry): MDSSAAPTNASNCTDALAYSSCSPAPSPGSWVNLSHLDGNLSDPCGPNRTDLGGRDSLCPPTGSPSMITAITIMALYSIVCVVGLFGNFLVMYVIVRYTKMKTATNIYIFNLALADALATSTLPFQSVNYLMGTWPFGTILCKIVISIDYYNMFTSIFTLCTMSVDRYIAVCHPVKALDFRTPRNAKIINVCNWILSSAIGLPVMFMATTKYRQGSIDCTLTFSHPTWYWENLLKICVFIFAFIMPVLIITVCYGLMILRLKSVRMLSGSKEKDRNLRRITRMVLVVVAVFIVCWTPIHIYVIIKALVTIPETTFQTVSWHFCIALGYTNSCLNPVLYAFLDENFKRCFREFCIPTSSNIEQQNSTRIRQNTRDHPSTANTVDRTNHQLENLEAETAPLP
Kappa-type opioid receptor, sequence (P41145 whole entry): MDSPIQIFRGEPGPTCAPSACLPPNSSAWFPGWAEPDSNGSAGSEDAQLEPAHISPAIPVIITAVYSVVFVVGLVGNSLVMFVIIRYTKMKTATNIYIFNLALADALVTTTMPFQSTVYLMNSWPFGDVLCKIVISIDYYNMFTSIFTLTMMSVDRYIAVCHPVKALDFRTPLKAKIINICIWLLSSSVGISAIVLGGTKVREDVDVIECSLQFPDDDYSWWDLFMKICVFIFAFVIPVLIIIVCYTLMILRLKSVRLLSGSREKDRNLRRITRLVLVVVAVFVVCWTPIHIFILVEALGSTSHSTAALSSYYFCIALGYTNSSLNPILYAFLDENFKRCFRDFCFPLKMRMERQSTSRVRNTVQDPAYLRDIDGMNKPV
Delta-type opioid receptor, sequence (P41143 whole entry): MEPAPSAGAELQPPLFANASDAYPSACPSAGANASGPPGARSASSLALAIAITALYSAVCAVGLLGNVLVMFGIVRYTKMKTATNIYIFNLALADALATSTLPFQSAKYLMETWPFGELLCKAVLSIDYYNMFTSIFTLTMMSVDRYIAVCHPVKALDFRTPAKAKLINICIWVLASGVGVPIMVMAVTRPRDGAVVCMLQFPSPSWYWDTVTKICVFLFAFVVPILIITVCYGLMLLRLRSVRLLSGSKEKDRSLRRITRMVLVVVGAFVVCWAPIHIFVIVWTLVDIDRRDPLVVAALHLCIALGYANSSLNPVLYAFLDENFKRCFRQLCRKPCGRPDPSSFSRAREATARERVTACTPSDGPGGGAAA
Mu-type opioid receptor (Rattus norvegicus, UniProt P33535), sequence (P33535 whole entry): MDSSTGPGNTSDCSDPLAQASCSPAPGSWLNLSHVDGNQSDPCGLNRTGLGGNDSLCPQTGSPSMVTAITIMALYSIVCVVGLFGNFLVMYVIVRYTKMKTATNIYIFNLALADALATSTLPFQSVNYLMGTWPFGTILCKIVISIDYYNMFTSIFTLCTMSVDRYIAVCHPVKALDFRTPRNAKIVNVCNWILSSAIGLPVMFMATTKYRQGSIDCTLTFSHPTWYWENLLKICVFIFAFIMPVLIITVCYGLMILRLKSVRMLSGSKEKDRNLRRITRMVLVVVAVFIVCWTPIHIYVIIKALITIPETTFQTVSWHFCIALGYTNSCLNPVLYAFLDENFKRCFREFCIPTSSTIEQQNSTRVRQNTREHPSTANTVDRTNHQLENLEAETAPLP

SMILES: Cc1nn(-c2cccc(Cl)c2)c2c1C(=O)CC(C)(C)C2
- pEC50 (Mu-type opioid receptor [1]): < 4.00

SMILES: CCOC(=O)c1ccccc1-n1nc(C)c2c1CC(C)(C)CC2=O
- pEC50 (Mu-type opioid receptor [1]): 4.52

SMILES: Cc1nn(-c2ccc(F)cc2F)c2c1C(=O)CC(C)(C)C2
- pEC50 (Mu-type opioid receptor [1]): 4.99

SMILES: Cc1n[nH]c2c1C(=O)CC(C)(C)C2
- pEC50 (Mu-type opioid receptor [1]): < 4.00

SMILES: Cc1ccc(C)c(-n2nc(C)c3c2CC(C)(C)CC3=O)c1
- pEC50 (Mu-type opioid receptor [1]): 5.00

SMILES: CC1(C)CC(=O)c2c(C(F)(F)F)nn(-c3ccc(Cl)cc3Cl)c2C1
- pEC50 (Mu-type opioid receptor [1]): 5.81

SMILES: Cc1nn(-c2ccc(Br)cc2Br)c2c1C(O)CC(C)(C)C2 (stereo not given)
- pEC50 (Mu-type opioid receptor [1]): 7.00
- pIC50 [2]: 5.96
- pIC50 (Mu-type opioid receptor [3]): 5.47
- pKi (Mu-type opioid receptor [4]): < 4.00
- pIC50 [5]: < 4.00

SMILES: COc1ccc(-n2nc(C)c3c2CC(C)(C)CC3=O)cc1
- pEC50 (Mu-type opioid receptor [1]): 4.74

SMILES: Cc1nn(-c2ccc(Cl)cc2)c2c1C(=O)CC(C)(C)C2
- pEC50 (Mu-type opioid receptor [1]): 4.87

SMILES: Cc1ccc(-n2nc(C)c3c2CC(C)(C)CC3=O)c(Br)c1
- pEC50 (Mu-type opioid receptor [1]): 7.39
- Activity (Mus musculus [6]): inactive
- pIC50 [2]: 6.43
- pIC50 (Mu-type opioid receptor [3]): 5.22
- pEC50 (Mu-type opioid receptor [7]): 6.70
- ED50 (Mus musculus [8]): 26.6 mg/kg
- pKi (Mu-type opioid receptor [4]): 6.13
- pIC50 [5]: < 4.00
- Activity (Mu-type opioid receptor [9]): inactive

SMILES: Cc1nn(-c2ccc(Cl)cc2Cl)c2c1C(=O)CCC2
- pEC50 (Mu-type opioid receptor [1]): 4.87

SMILES: Cc1nn(-c2ccccc2)c2c1C(=O)CC(C)(C)C2
- pEC50 (Mu-type opioid receptor [1]): < 4.00

SMILES: COC(=O)c1ccc(-n2nc(C)c3c2CC(C)(C)CC3=O)cc1
- pEC50 (Mu-type opioid receptor [1]): 5.00

SMILES: Cc1nn(-c2ccc(Br)cc2)c2c1C(=O)CC(C)(C)C2
- pEC50 (Mu-type opioid receptor [1]): 5.00

SMILES: Cc1nn(-c2ccc(Cl)cc2Br)c2c1C(=O)CC(C)(C)C2
- pEC50 (Mu-type opioid receptor [1]): 7.39
- pIC50 [2]: 6.24
- Activity (Mus musculus [10]): inactive
- pIC50 (Mu-type opioid receptor [3]): 5.48
- pEC50 (Mu-type opioid receptor [7]): 7.00
- ED50 (Mus musculus [8]): 10.9 mg/kg
- pKi (Mu-type opioid receptor [4]): 6.21
- pIC50 [5]: 5.47
- Activity (Mu-type opioid receptor [9]): inactive

SMILES: CCc1ccccc1-n1nc(C)c2c1CC(C)(C)CC2=O
- pEC50 (Mu-type opioid receptor [1]): 4.72

SMILES: Cc1nn(-c2ccc(Br)cc2Br)c2c1C(=O)CC(C)(C)C2
- pEC50 (Mu-type opioid receptor [1]): 7.39
- pIC50 [2]: 6.39
- pIC50 (Mu-type opioid receptor [3]): 6.14
- pEC50 (Mu-type opioid receptor [7]): 5.26
- ED50 (Mus musculus [8]): 8.4 mg/kg
- pKi (Mu-type opioid receptor [4]): 6.33
- pIC50 [5]: 5.77
- Activity (Mus musculus [11]): inactive
- Activity (Mu-type opioid receptor [9]): inactive

Other lines, results leading:

- pEC50 (Mu-type opioid receptor [1]): 5.95
SMILES: Cc1nn(-c2ccccc2Br)c2c1C(=O)CC(C)(C)C2

- pEC50 (Mu-type opioid receptor [1]): 5.05
SMILES: Cc1cccc(-n2nc(C)c3c2CC(C)(C)CC3=O)c1C

- pEC50 (Mu-type opioid receptor [1]): 5.33
SMILES: Cc1ccccc1-n1nc(C)c2c1CC(C)(C)CC2=O

- pEC50 (Mu-type opioid receptor [1]): 6.43
- pKi (Mu-type opioid receptor [4]): 5.89
SMILES: CC1(C)CC(=O)c2c(C3CC3)nn(-c3ccc(Cl)cc3Cl)c2C1

- pEC50 (Mu-type opioid receptor [1]): 6.43
- pKi (Mu-type opioid receptor [4]): < 4.00
SMILES: Cc1cc(Cl)ccc1-n1nc(C)c2c1CC(C)(C)CC2=O

- pEC50 (Mu-type opioid receptor [1]): 6.43
- pKi (Mu-type opioid receptor [4]): 5.41
SMILES: Cc1ccc(-n2nc(C)c3c2CC(C)(C)CC3=O)c(C)c1

- pEC50 (Mu-type opioid receptor [1]): 5.54
SMILES: Cc1nn(-c2cc(Cl)ccc2Cl)c2c1C(=O)CC(C)(C)C2

- pEC50 (Mu-type opioid receptor [1]): 5.64
SMILES: Cc1nn(-c2ccccc2Cl)c2c1C(=O)CC(C)(C)C2

- pEC50 (Mu-type opioid receptor [1]): 6.82
- pIC50 [2]: 5.58
- pIC50 (Mu-type opioid receptor [3]): 5.10
- pIC50 [5]: 5.00
SMILES: Cc1nn(-c2ccc(Cl)cc2Cl)c2c1C(=O)CC(C)(C)C2
